Reference: ChEMBL document CHEMBL2384906, “Biological activity, design, synthesis and structure activity relationship of some novel derivatives of curcumin containing sulfonamides” (Eur J Med Chem, 2013)
≈ marks a conversion by molar mass, not a printed value. Calls of active or inactive are those of the source. The rule behind the calls is not given here.

Legend:
Aspergillus niger [1] = assay: Antifungal activity against Aspergillus niger MTCC 1108 assessed as zone of inhibition at 20 uM after 48 hrs by disc diffusion method; format: functional
Method in brief: (§1)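 Spores from 4-day potato dextrose agar cultures, suspended in sterile water at 1.5 × 10⁵ CFU/mL. 0.2 mL was spread on potato dextrose agar. 5 mm filter-paper discs soaked with test compound were laid on the lawn. Incubation was 48 h at 28 °C, then the inhibition zone was measured in mm. Fluconazole was the positive control and acetone the negative control.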

Salmonella typhi [2] = assay: Antimicrobial activity against Salmonella typhi ATCC 23564 after 24 hrs by broth micro serial dilution method; format: functional, Salmonella enterica subsp. enterica serovar Typhi; settings: Salmonella enterica, ATCC 23564, 24 h
Aspergillus niger [3] = assay: Antifungal activity against Aspergillus niger MTCC 1108 after 48 hrs; format: functional; settings: MTCC 1108, 48 h
Trichoderma viride [4] = assay: Antifungal activity against Trichoderma viride MTCC 1107 after 48 hrs; format: functional; settings: MTCC 1107, 48 h
Aspergillus niger [5] = assay: Antifungal activity against Aspergillus niger MTCC 1108 assessed as zone of inhibition at 40 uM after 48 hrs by disc diffusion method; format: functional; settings: MTCC 1108, 48 h, read-out: IZ; method in brief: as §1
Pseudomonas aeruginosa [6] = assay: Antimicrobial activity against Pseudomonas aeruginosa ATCC 15499 assessed as diameter of inhibition zone at 20 uM after 24 hrs by Kirby -Baur disc diffusion method; format: functional; settings: ATCC 15499, 24 h, read-out: DIZ
Method in brief: (§2)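 Kirby-Bauer disc diffusion was used. Acetone stocks (160 µM) were serially doubled down to 80, 40 and 20 µM. 4 µL of each went onto 5 mm sterile paper discs, which were dried 30 min at 50 °C. Inoculum was 1.5 × 10⁸ CFU/mL diluted to 3 × 10² CFU/mL, and 50 µL was spread on Mueller-Hinton agar. After 24 h at 37 °C the inhibition-zone diameter was measured. Ciprofloxacin served as positive control.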

HeLa = assay: Cytotoxicity against human HeLa cells after 24 hrs by MTT assay; format: functional, cell-based
Method in brief: (§3)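 The MTT assay seeded 5 × 10⁴ cells per well and grew them 24 h in RPMI 1640 with compound at 2.5–200 µM. Medium without cells was the blank and adriamycin the positive control. MTT was added for 4 h at 37 °C, formazan was solubilised, and absorbance was read at 570 nm. IC50 is the concentration that cuts viability 50% against untreated cells.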

Curvularia lunata [7] = assay: Antifungal activity against Curvularia lunata MTCC 581 assessed as zone of inhibition at 40 uM after 48 hrs by disc diffusion method; format: functional; settings: MTCC 581, 48 h, read-out: IZ; method in brief: as §1
Aspergillus flavus [8] = assay: Antifungal activity against Aspergillus flavus MTCC 1021 assessed as zone of inhibition at 40 uM after 48 hrs by disc diffusion method; format: functional; settings: MTCC 1021, 48 h, read-out: IZ; method in brief: as §1
QG-56 = assay: Cytotoxicity against human QG56 cells after 24 hrs by MTT assay; format: functional, cell-based; method in brief: as §3
Pseudomonas aeruginosa [9] = assay: Antimicrobial activity against Pseudomonas aeruginosa ATCC 15499 after 24 hrs by broth micro serial dilution method; format: functional; settings: ATCC 15499, 24 h
Method in brief: (§4)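 This was broth microdilution in autoclaved Mueller-Hinton broth. 150 µL of compound per well was serially diluted […], and 50 µL of test organism was added. Plates were incubated 24 h at 37 °C and optical density was read.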

Trichoderma viride [10] = assay: Antifungal activity against Trichoderma viride MTCC 1107 assessed as zone of inhibition at 80 uM after 48 hrs by disc diffusion method; format: functional; settings: MTCC 1107, 48 h, read-out: IZ; method in brief: as §1
Curvularia lunata [11] = assay: Antifungal activity against Curvularia lunata MTCC 581 assessed as zone of inhibition at 80 uM after 48 hrs by disc diffusion method; format: functional; settings: MTCC 581, 48 h, read-out: IZ; method in brief: as §1
Salmonella typhi [12] = assay: Antimicrobial activity against Salmonella typhi ATCC 23564 assessed as diameter of inhibition zone at 20 uM after 24 hrs by Kirby -Baur disc diffusion method; format: functional, Salmonella enterica subsp. enterica serovar Typhi; settings: Salmonella enterica, ATCC 23564, 24 h; read-out: DIZ
Trichoderma viride [13] = assay: Antifungal activity against Trichoderma viride MTCC 1107 assessed as zone of inhibition at 20 uM after 48 hrs by disc diffusion method; format: functional; settings: MTCC 1107, 48 h, read-out: IZ; method in brief: as §1
Aspergillus flavus [14] = assay: Antifungal activity against Aspergillus flavus MTCC 1021 assessed as zone of inhibition at 80 uM after 48 hrs by disc diffusion method; format: functional; settings: MTCC 1021, 48 h, read-out: IZ; method in brief: as §1
HepG2 = assay: Cytotoxicity against human HepG2 cells after 24 hrs by MTT assay; format: functional, cell-based; method in brief: as §3
Staphylococcus aureus [15] = assay: Antimicrobial activity against Staphylococcus aureus ATCC 11632 assessed as diameter of inhibition zone at 20 uM after 24 hrs by Kirby -Baur disc diffusion method; format: functional; settings: ATCC 11632, 24 h, read-out: DIZ; method in brief: as §2
Bacillus cereus [16] = assay: Antimicrobial activity against Bacillus cereus MTCC 7350 after 24 hrs by broth micro serial dilution method; format: functional; settings: MTCC 7350, 24 h; method in brief: as §4
Mus musculus = assay: Antiinflammatory activity in mouse assessed as inhibition of carrageenan-induced increase in paw volume at 200 mg/kg administered 1 hr prior to carrageenan challenge measured after 3 hrs relative to control; format: functional
Method in brief: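 Mice were fasted 2 h and placed in groups of five. Controls received saline i.p. Phenylbutazone was given at 100 mg/kg i.p., curcumin at 200 mg/kg i.p., and derivatives at 200 mg/kg. After 1 h, 0.1 mL of 1% carrageenan in saline was injected subplantar into the right hind paw. Paw volume was followed by plethysmometer for 3 h, and % inhibition was calculated as (Vc − Vt)/Vc × 100.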

Salmonella typhi [17] = assay: Antimicrobial activity against Salmonella typhi ATCC 23564 assessed as diameter of inhibition zone at 40 uM after 24 hrs by Kirby -Baur disc diffusion method; format: functional, Salmonella enterica subsp. enterica serovar Typhi; settings: Salmonella enterica, ATCC 23564, 24 h; read-out: DIZ
Aspergillus flavus [18] = assay: Antifungal activity against Aspergillus flavus MTCC 1021 assessed as zone of inhibition at 20 uM after 48 hrs by disc diffusion method; format: functional; method in brief: as §1
Staphylococcus aureus [19] = assay: Antimicrobial activity against Staphylococcus aureus ATCC 11632 after 24 hrs by broth micro serial dilution method; format: functional; settings: ATCC 11632, 24 h; method in brief: as §4
HCT-116 = assay: Cytotoxicity against human HCT116 cells after 24 hrs by MTT assay; format: functional, cell-based; method in brief: as §3
Escherichia coli [20] = assay: Antimicrobial activity against Escherichia coli ATCC 35218 assessed as diameter of inhibition zone at 40 uM after 24 hrs by Kirby -Baur disc diffusion method; format: functional; settings: ATCC 35218, 24 h, read-out: DIZ; method in brief: as §2
Curvularia lunata [21] = assay: Antifungal activity against Curvularia lunata MTCC 581 after 48 hrs; format: functional; settings: MTCC 581, 48 h
Aspergillus flavus [22] = assay: Antifungal activity against Aspergillus flavus MTCC 1021 after 48 hrs; format: functional; settings: MTCC 1021, 48 h
Escherichia coli [23] = assay: Antimicrobial activity against Escherichia coli ATCC 35218 assessed as diameter of inhibition zone at 80 uM after 24 hrs by Kirby -Baur disc diffusion method; format: functional; settings: ATCC 35218, 24 h, read-out: DIZ; method in brief: as §2
Curvularia lunata [24] = assay: Antifungal activity against Curvularia lunata MTCC 581 assessed as zone of inhibition at 20 uM after 48 hrs by disc diffusion method; format: functional; settings: MTCC 581, 48 h, read-out: IZ; method in brief: as §1
Staphylococcus aureus [25] = assay: Antimicrobial activity against Staphylococcus aureus ATCC 11632 assessed as diameter of inhibition zone at 80 uM after 24 hrs by Kirby -Baur disc diffusion method; format: functional; settings: ATCC 11632, 24 h, read-out: DIZ; method in brief: as §2
Aspergillus niger [26] = assay: Antifungal activity against Aspergillus niger MTCC 1108 assessed as zone of inhibition at 80 uM after 48 hrs by disc diffusion method; format: functional; settings: MTCC 1108, 48 h, read-out: IZ; method in brief: as §1
Escherichia coli [27] = assay: Antimicrobial activity against Escherichia coli ATCC 35218 after 24 hrs by broth micro serial dilution method; format: functional; settings: ATCC 35218, 24 h; method in brief: as §4
Escherichia coli [28] = assay: Antimicrobial activity against Escherichia coli ATCC 35218 assessed as diameter of inhibition zone at 20 uM after 24 hrs by Kirby -Baur disc diffusion method; format: functional; settings: ATCC 35218, 24 h, read-out: DIZ; method in brief: as §2
Bacillus cereus [29] = assay: Antimicrobial activity against Bacillus cereus MTCC 7350 assessed as diameter of inhibition zone at 80 uM after 24 hrs by Kirby -Baur disc diffusion method; format: functional; settings: MTCC 7350, 24 h, read-out: DIZ; method in brief: as §2
Pseudomonas aeruginosa [30] = assay: Antimicrobial activity against Pseudomonas aeruginosa ATCC 15499 assessed as diameter of inhibition zone at 40 uM after 24 hrs by Kirby -Baur disc diffusion method; format: functional; settings: ATCC 15499, 24 h, read-out: DIZ; method in brief: as §2
Trichoderma viride [31] = assay: Antifungal activity against Trichoderma viride MTCC 1107 assessed as zone of inhibition at 40 uM after 48 hrs by disc diffusion method; format: functional; settings: MTCC 1107, 48 h, read-out: IZ; method in brief: as §1
Bacillus cereus [32] = assay: Antimicrobial activity against Bacillus cereus MTCC 7350 assessed as diameter of inhibition zone at 20 uM after 24 hrs by Kirby -Baur disc diffusion method; format: functional; settings: MTCC 7350, 24 h, read-out: DIZ; method in brief: as §2
Staphylococcus aureus [33] = assay: Antimicrobial activity against Staphylococcus aureus ATCC 11632 assessed as diameter of inhibition zone at 40 uM after 24 hrs by Kirby -Baur disc diffusion method; format: functional; settings: ATCC 11632, 24 h, read-out: DIZ; method in brief: as §2
Salmonella typhi [34] = assay: Antimicrobial activity against Salmonella typhi ATCC 23564 assessed as diameter of inhibition zone at 80 uM after 24 hrs by Kirby -Baur disc diffusion method; format: functional, Salmonella enterica subsp. enterica serovar Typhi; settings: Salmonella enterica, ATCC 23564, 24 h; read-out: DIZ
Pseudomonas aeruginosa [35] = assay: Antimicrobial activity against Pseudomonas aeruginosa ATCC 15499 assessed as diameter of inhibition zone at 80 uM after 24 hrs by Kirby -Baur disc diffusion method; format: functional; settings: ATCC 15499, 24 h, read-out: DIZ; method in brief: as §2
Bacillus cereus [36] = assay: Antimicrobial activity against Bacillus cereus MTCC 7350 assessed as diameter of inhibition zone at 40 uM after 24 hrs by Kirby -Baur disc diffusion method; format: functional; settings: MTCC 7350, 24 h, read-out: DIZ; method in brief: as §2

`COc1cc(/C=C/C(O)=C/C(/C=C/c2ccc(O)c(OC)c2)=N/c2ccc(S(=O)(=O)Nc3cc(C)on3)cc2)ccc1O` was tested, and the “inhibition zone (IZ)” value (Aspergillus niger [1]) was “inactive”, the MIC (Salmonella typhi [2]) was 20 µM (≈ 12.1 µg/mL) and the MIC (Aspergillus niger [3]) was 40 µM (≈ 24.1 µg/mL). For the same molecule, the MIC (Trichoderma viride [4]) was 80 µM (≈ 48.3 µg/mL), the zone of inhibition at 40 µM (Aspergillus niger [5]) was 9 mm and the zone of inhibition at 20 µM (Pseudomonas aeruginosa [6]) was 17 mm. For the same molecule, the IC50 (HeLa) was 50 µM, the zone of inhibition at 40 µM (Curvularia lunata [7]) was 10 mm and the zone of inhibition at 40 µM (Aspergillus flavus [8]) was 9 mm. It also gave an IC50 (QG-56) of 50 µM, an MIC (Pseudomonas aeruginosa [9]) of 20 µM (≈ 12.1 µg/mL) and a zone of inhibition at 80 µM (Trichoderma viride [10]) of 13 mm. For the same molecule, the zone of inhibition at 80 µM (Curvularia lunata [11]) was 11 mm, the zone of inhibition at 20 µM (Salmonella typhi [12]) was 12 mm and the zone of inhibition at 20 µM (Trichoderma viride [13]) was 9 mm. For the same molecule, the zone of inhibition at 80 µM (Aspergillus flavus [14]) was 11 mm, the IC50 (HepG2) was 25 µM and the zone of inhibition at 20 µM (Staphylococcus aureus [15]) was 17 mm. The MIC (Bacillus cereus [16]) was 20 µM (≈ 12.1 µg/mL), the inhibition in vivo at 200 mg/kg (Mus musculus) was 33.8% and the zone of inhibition at 40 µM (Salmonella typhi [17]) was 17 mm. The “inhibition zone (IZ)” value (Aspergillus flavus [18]) was “inactive”, the MIC (Staphylococcus aureus [19]) was 20 µM (≈ 12.1 µg/mL) and the IC50 (HCT-116) was 25 µM. It also gave a zone of inhibition at 40 µM (Escherichia coli [20]) of 21 mm, an MIC (Curvularia lunata [21]) of 80 µM (≈ 48.3 µg/mL) and an MIC (Aspergillus flavus [22]) of over 80 µM. For the same molecule, the zone of inhibition at 80 µM (Escherichia coli [23]) was 27 mm, the zone of inhibition at 20 µM (Curvularia lunata [24]) was 9 mm and the zone of inhibition at 80 µM (Staphylococcus aureus [25]) was 24 mm. The zone of inhibition at 80 µM (Aspergillus niger [26]) was 12 mm, the MIC (Escherichia coli [27]) was 20 µM (≈ 12.1 µg/mL) and the zone of inhibition at 20 µM (Escherichia coli [28]) was 19 mm. For the same molecule, the zone of inhibition at 80 µM (Bacillus cereus [29]) was 21 mm, the zone of inhibition at 40 µM (Pseudomonas aeruginosa [30]) was 23 mm and the zone of inhibition at 40 µM (Trichoderma viride [31]) was 11 mm. For the same molecule, the zone of inhibition at 20 µM (Bacillus cereus [32]) was 13 mm, the zone of inhibition at 40 µM (Staphylococcus aureus [33]) was 21 mm and the zone of inhibition at 80 µM (Salmonella typhi [34]) was 20 mm. It also gave a zone of inhibition at 80 µM (Pseudomonas aeruginosa [35]) of 25 mm and a zone of inhibition at 40 µM (Bacillus cereus [36]) of 18 mm.
